Source: PubChem
Measles CPE: protection of cells from measles virus; protection (pct of control), % at 4 µM; Measles virus-infected cells, CPE protection, absorbance; 140,000 tested, 1.5% active; in the data active means protection mostly above about 24%, no sharp cut-off; inactive means mostly below about 26%
HMGR II inh: blocks class II HMG-CoA reductase of Enterococcus faecalis; 190,000 tested, 0.41% active; AID 1066; inhibition, % at 10 µM; purified E. faecalis HMGR, NADPH absorbance 340 nm kinetic;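 active means inhibition above a set limit, the median over all tested compounds plus 3 SD, cut at about 9.5% in these data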;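 further: enzyme runs in reverse so mevalonate oxidation gives rising NADPH absorbance; 0% = complete reaction with DMSO and 100% = background rate lacking mevalonate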
Arbovirus anti: arbovirus infection inhibition; 200,000 tested, 0.37% active; arbovirus infection cell-based antiviral screen; inhibition, % at 10 µM; in the data active means inhibition above about 30%
Yeast lifespan up: yeast lifespan extension. S. cerevisiae growth with nicotinamide, OD615; deaD strain in restrictive glucose medium. inhibition of the nicotinamide effect, % at 10 µM. 130,000 tested, 0.68% active;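 active means inhibition above a set limit, placed 3 SD over the median of all compounds, cut at about 26% in these data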;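 further: 0% = nicotinamide-treated wells and 100% = cells grown without nicotinamide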
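Test system: DeaD-strain S. cerevisiae / Buffer or medium: restrictive glucose medium / Also added: nicotinamide 1.5 mM / Doses: one concentration, 10 µM, DMSO 0.25% / Schedule: 48 h at 30 °C / Signal: OD615 measurement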
Rad51 HR inh: Rad51 (human) homologous recombination inhibition; Q06609; hRad51 DNA strand exchange, fluorescence dequenching; inhibition, % at 10 µM; 200,000 tested, 0.085% active;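 active means inhibition above 40% at the single screening dose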;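 further: 0% = DMSO control wells and 100% = blanks with heterologous ssDNA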
Target sequence (Q06609 whole entry, looked up): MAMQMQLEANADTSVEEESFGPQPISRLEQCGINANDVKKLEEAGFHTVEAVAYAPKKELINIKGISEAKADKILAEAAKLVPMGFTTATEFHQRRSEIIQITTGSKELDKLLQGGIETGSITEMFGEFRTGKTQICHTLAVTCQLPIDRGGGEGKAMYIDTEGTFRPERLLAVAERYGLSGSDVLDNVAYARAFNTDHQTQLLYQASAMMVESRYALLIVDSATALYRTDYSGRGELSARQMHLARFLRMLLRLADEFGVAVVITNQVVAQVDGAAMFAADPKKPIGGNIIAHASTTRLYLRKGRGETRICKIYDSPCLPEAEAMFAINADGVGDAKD
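Test system – preformed human Rad51 ssDNA filaments · Reagent – Donor/quencher-labelled 47-bp dsDNA substrate · Incubation – 37 °C 15-min filament assembly, 30-min compound preincubation, 15-min exchange · Signal – FRET fluorescence dequenching, excitation 485 nm, emission 520 nm · Read-out – percent inhibition from fluorescence, normalised to plate control and blank means · Benchmarks – plate control and blank wells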
BB579 growth dn: chemicals that inhibit yeast BB579 growth in restrictive medium (lifespan-shortening candidates); S. cerevisiae BB579 growth, OD615, 48 h; inhibition, % at 10 µM; 140,000 tested, 0.51% active;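 active means inhibition above a set limit, 3 SD over the mean compound inhibition, cut at about 44% in these data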
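Detection: OD615 turbidity measurement; Material: Saccharomyces cerevisiae DeaD strain BB579, replicative lifespan model yeast; Timing: 48 h exposure, 30 °C; Doses: single 10 µM dose; Medium: CSMM-D restrictive synthetic medium containing dextrose (glucose); Controls: amphotericin B at 10 µg/mL as positive control.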
Starred values were filed as active, the others as inactive. Rows were chosen to be rich in hits. Some 2.4% of all compounds tested hit in one or more screens of this group.

How did O=c1cc(-c2ccc(O)cc2)oc2ccccc12 do in these assays?
HMGR II inh: 0; Arbovirus anti: -6; Rad51 HR inh: -5

Results for Cc1nonc1NC(=O)CSc1nc(C2CCCCC2)nc2ccccc12 ?
Measles CPE: 9; HMGR II inh: 0; Arbovirus anti: 2; Yeast lifespan up: 61*; Rad51 HR inh: 8; BB579 growth dn: -33

Results for Cc1ccc(N/C(C(Cl)=C(Cl)Cl)=C(/Cl)[N+](=O)[O-])c(C)c1 ?
Measles CPE: 9; HMGR II inh: -2; Arbovirus anti: 3; Yeast lifespan up: 48*; Rad51 HR inh: 3; BB579 growth dn: -57

How did COC(=O)c1ccc2c(c1O)C(=O)c1ccccc1C2=O do in these assays?
Measles CPE: 18; HMGR II inh: 1; Arbovirus anti: -7; Yeast lifespan up: -11; Rad51 HR inh: -12; BB579 growth dn: 67*

Results for O=C(c1ccc2c(c1)[nH]c(=S)n1c3ccccc3nc21)N1CCN(c2ncccn2)CC1 ?
Measles CPE: 17; HMGR II inh: 3; Arbovirus anti: 10; Yeast lifespan up: 7; Rad51 HR inh: -12; BB579 growth dn: -62

How did Clc1ccc(-c2nc3ccccc3n2OCc2ccccc2)cc1 do in these assays?
Measles CPE: 39*; HMGR II inh: 0; Arbovirus anti: 13; Yeast lifespan up: -13; Rad51 HR inh: -2; BB579 growth dn: -39

What do the screens show for `Nc1nc(NS(=O)(=O)c2ccc(Cl)cc2)nn1-c1ccccc1`?
Rad51 HR inh: 2

How did CCOC1=C/C(=C/c2c(N)n3oc(C)cc3nc2=O)C=CC1=O do in these assays?
HMGR II inh: -4; Arbovirus anti: 4

Results for O=C1c2ccccc2C(=O)C12OC2c1ccc(Cl)cc1 (configuration not stated) ?
Measles CPE: 3; HMGR II inh: -5; Arbovirus anti: -7; Yeast lifespan up: 20; Rad51 HR inh: -4; BB579 growth dn: -41

What do the screens show for `Cc1cccc(OCC2=NS(=O)(=O)c3ccccc3N2)c1`?
Measles CPE: 10; HMGR II inh: -4; Arbovirus anti: 11; Yeast lifespan up: -7; Rad51 HR inh: -2; BB579 growth dn: -27

What do the screens show for `CCOc1ccc(CN2CCN(Cc3cnc(-c4ccccc4)s3)CC2CCO)cc1` (configuration not stated)?
HMGR II inh: -6; Arbovirus anti: -21; Rad51 HR inh: 13

What do the screens show for `CCC1(C)Cc2c(sc3c2c(=O)n(-c2ccccc2)c(=O)n3C)CO1` (configuration not stated)?
Measles CPE: 21; HMGR II inh: 0; Arbovirus anti: 3; Yeast lifespan up: -24; Rad51 HR inh: -5; BB579 growth dn: -25

Results for CC(=O)Nc1ccc(/C=N/N2CCCCC2)cc1 ?
HMGR II inh: 2; Arbovirus anti: 4; Rad51 HR inh: -5

How did O=C1c2ccccc2C(=O)N1OCc1ccccc1 do in these assays?
Measles CPE: 16; HMGR II inh: -1; Arbovirus anti: 3; Yeast lifespan up: 72*; Rad51 HR inh: 12; BB579 growth dn: -7

Results for O=C1/C(=C\c2ccco2)SC(=S)N1c1ccc(O)cc1 ?
Measles CPE: 39*; HMGR II inh: -1; Arbovirus anti: 3; Yeast lifespan up: -6; Rad51 HR inh: -41; BB579 growth dn: -11

How did CCOc1ccccc1CNC(=O)c1cc2oc3ccccc3c2n1CC do in these assays?
Measles CPE: 35*; HMGR II inh: -2; Arbovirus anti: 0; Yeast lifespan up: -3; Rad51 HR inh: -2; BB579 growth dn: 6

What do the screens show for `Cc1c(O)c2c3c(cccc3c1O)C(=O)N(c1ccccc1)C2=O`?
Measles CPE: 18; HMGR II inh: -6; Arbovirus anti: 35*; Yeast lifespan up: -4; Rad51 HR inh: -296; BB579 growth dn: -29

How did O=c1cc(CSc2nnc(COc3ccccc3)n2-c2ccccc2)c2ccccc2[nH]1 do in these assays?
Measles CPE: 7; HMGR II inh: -12; Arbovirus anti: 1; Yeast lifespan up: 0; Rad51 HR inh: 16; BB579 growth dn: -25

What do the screens show for `CC1C/C(=C\c2cccnc2)C(=O)/C(=C/c2cccnc2)C1` (configuration not stated)?
Measles CPE: 0; HMGR II inh: -4; Arbovirus anti: -31; Yeast lifespan up: 70*; Rad51 HR inh: 7; BB579 growth dn: -4

How did COc1ccccc1OCCNC(=O)C(=O)c1c[nH]c2ccccc12 do in these assays?
Rad51 HR inh: 1

What do the screens show for `Cc1ccc(C(=O)NC(=S)NCC2CCCO2)cc1` (configuration not stated)?
Measles CPE: 2; HMGR II inh: 0; Arbovirus anti: 4; Yeast lifespan up: 32*; Rad51 HR inh: 2; BB579 growth dn: -33

What do the screens show for `CC(C)N(C(=O)Cn1c(-c2ccccc2Cl)nc2ccccc21)c1ccccc1`?
Measles CPE: 34*; HMGR II inh: -1; Arbovirus anti: 2; Yeast lifespan up: 5; BB579 growth dn: -50

Results for O=C(Nc1cccnc1)c1cccc(S(=O)(=O)N2CCCCC2)c1 ?
HMGR II inh: 12*; Arbovirus anti: -3; Rad51 HR inh: 2

Results for C=CCC1(NCc2ccco2)CCN(CC)CC1 ?
HMGR II inh: -6; Arbovirus anti: 3; Rad51 HR inh: 5

Results for CN1CCN(C(=S)Nc2cc([N+](=O)[O-])ccc2Cl)CC1 ?
Measles CPE: 22; HMGR II inh: -4; Arbovirus anti: 9; Yeast lifespan up: 45*; Rad51 HR inh: 3; BB579 growth dn: -21

What do the screens show for `COc1ccc(NS(=O)(=O)c2ccc(O)c(NC(=O)c3cc4c(C)nn(-c5ccc(F)cc5)c4s3)c2)cc1`?
Measles CPE: 7; HMGR II inh: -12; Arbovirus anti: 10; Yeast lifespan up: 9; BB579 growth dn: -38

What do the screens show for `Cc1cc(C)nc(NS(=O)(=O)c2ccc(N/C=C\C(=O)c3ccc(Cl)cc3)cc2)n1`?
Measles CPE: 4; HMGR II inh: -2; Arbovirus anti: 7; Yeast lifespan up: -7; Rad51 HR inh: 8; BB579 growth dn: -41

How did CCOC(=O)c1sc(NC(=S)NC(=O)c2cccc(Cl)c2)c(C(=O)OCC)c1C do in these assays?
Measles CPE: 16; HMGR II inh: -7; Arbovirus anti: 37*; Yeast lifespan up: -7; Rad51 HR inh: 11; BB579 growth dn: -26

What do the screens show for `O=[N+]([O-])c1cc(-c2nnc(Nc3ccccc3)c3ccccc23)ccc1N1CCOCC1`?
Measles CPE: 6; HMGR II inh: -3; Arbovirus anti: -11; Yeast lifespan up: 3; Rad51 HR inh: 7; BB579 growth dn: -46

Results for CCC1=NN2C(=N)/C(=C/c3c(C)nn(-c4ccccc4)c3Cl)C(=O)N=C2S1 ?
Measles CPE: 71*; HMGR II inh: -1; Arbovirus anti: 14; Yeast lifespan up: 1; Rad51 HR inh: 3; BB579 growth dn: -54

Results for O=[N+]([O-])c1ccc(O)c2cccnc12 ?
HMGR II inh: -9; Arbovirus anti: 3; Rad51 HR inh: 7
